Experimental data published in ChEMBL document CHEMBL1124174, “Substituted benzamides. 1. Potential nondopaminergic antagonists of chemotherapy-induced nausea and emesis” (J Med Chem, 1988).
Values joined by “and” are separate entries in the source; they are usually repeats but may differ in a detail not shown here. Equal entries are not always repeated.

Legend:
[1] = tested on: Canis familiaris; experiment: In vivo antagonism of cisplatin-induced emesis in dog measured as emetic episodes, twice the dose of 0.3 mg/kg in 2 dogs; format: functional, Canis lupus familiaris
Procedure, shortened: (§1)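 Nonfasted mature male or female beagles were dosed sc twice, 30 min before and 120 min after cisplatin (3 mg/kg iv; 3 mg/mL in warm 0.9% saline, used immediately). Emesis was observed up to 5 h; events within 2 min counted as one episode. Results were given as mean emetic episodes and % protection versus a dynamic control (historical and concurrent saline means pooled). t test versus saline.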

[2] = tested on: Mustela putorius furo; experiment: In vivo antagonism of cisplatin-induced emesis in ferret measured as percentage protection for twice the dose of 1 mg/kg and in 3 ferrets; format: functional; conditions: 1 mg/kg
Procedure, shortened: (§2)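 Nonfasted castrated male Fitch ferrets (1–1.5 kg) had jugular catheters implanted ≥48 h earlier under anesthesia. Compounds or saline were given iv twice, 5 min before and 90 min after cisplatin (12 mg/kg iv; 12 mg/mL in warm 0.9% saline). Emesis was observed up to 4 h; events within 1 min counted as one episode. Results were given as mean emetic episodes and % protection versus a pooled historical/concurrent control. t test versus saline.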

[3] = tested on: Canis familiaris; experiment: In vivo antagonism of cisplatin-induced emesis in dog measured as emetic episodes, twice the dose of 0.1 mg/kg in 2 dogs; format: functional, Canis lupus familiaris; procedure, shortened: as §1
[4] = tested on: Mustela putorius furo; experiment: In vivo antagonism of cisplatin-induced emesis in ferret measured as emetic episodes, twice the dose of 3 mg/kg and in 3 ferrets; format: functional; procedure, shortened: as §2
[5] = target: D(2) dopamine receptor (Rattus norvegicus, UniProt P61169); experiment: In vitro antagonistic activity against Dopamine receptor D2 was evaluated for the inhibition of [3H]spiperone binding
Procedure, shortened: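 Rat striatal membranes were prepared by differential centrifugation in 50 mM Tris pH 7.4 at 4 °C. Membrane protein (10 mg) was incubated 15 min at 37 °C with 0.1 nM [3H]spiperone and varying competitor concentrations. Buffer: 50 mM Tris HCl pH 7.5, 0.1% ascorbic acid, pargyline, 120 mM NaCl, 5 mM KCl, 2 mM CaCl2, 1 mM MgCl2. (+)-Butaclamol defined nonspecific binding. Bound ligand was collected by filtration and scintillation counted. IC50 by log-logit regression.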

[6] = tested on: Canis familiaris; experiment: In viov antagonism of cisplatin-induced emesis in dog measured as percentage protection for twice the dose of 1 mg/kg in 2 dogs; format: functional, Canis lupus familiaris; procedure, shortened: as §1
[7] = tested on: Mustela putorius furo; experiment: In vivo antagonism of cisplatin-induced emesis in ferret measured as emetic episodes, twice the dose of 0.3 mg/kg and in 3 ferrets; format: functional; procedure, shortened: as §2
[8] = tested on: Canis familiaris; experiment: In vivo antagonism of cisplatin-induced emesis in dog measured as percentage protection for twice the dose of 0.1 mg/kg in 2 dogs; format: functional, Canis lupus familiaris; procedure, shortened: as §1
[9] = tested on: Mustela putorius furo; experiment: In vivo antagonism of cisplatin-induced emesis in ferret measured as percentage protection for twice the dose of 3 mg/kg and in 3 ferrets; format: functional; procedure, shortened: as §2
[10] = tested on: Canis familiaris; experiment: In vivo antagonism of cisplatin-induced emesis in dog measured as percentage protection for twice the dose of 0.3 mg/kg in 2 dogs; format: functional, Canis lupus familiaris; procedure, shortened: as §1
[11] = tested on: Mustela putorius furo; experiment: In vivo antagonism of cisplatin-induced emesis in ferret measured as percentage protection for twice the dose of 0.3 mg/kg and in 3 ferrets; format: functional; conditions: 0.3 mg/kg; procedure, shortened: as §2
[12] = tested on: Canis familiaris; experiment: In vivo antagonism of cisplatin-induced emesis in dog measured as emetic episodes, twice the dose of 1 mg/kg in 2 dogs; format: functional, Canis lupus familiaris; procedure, shortened: as §1
[13] = tested on: Mustela putorius furo; experiment: In vivo antagonism of cisplatin-induced emesis in ferret measured as emetic episodes, twice the dose of 1 mg/kg and in 3 ferrets; format: functional; procedure, shortened: as §2
[14] = tested on: Canis familiaris; experiment: In vivo antagonism of cisplatin-induced emesis in dog measured as emetic episodes, twice the dose of 3 mg/kg in 2 dogs; format: functional, Canis lupus familiaris; procedure, shortened: as §1
[15] = tested on: Canis familiaris; experiment: In vivo antagonism of cisplatin-induced emesis in dog measured as percentage protection for twice the dose of 6 mg/kg in 2 dogs; format: functional, Canis lupus familiaris; procedure, shortened: as §1
[16] = tested on: Canis familiaris; experiment: In vivo antagonism of cisplatin-induced emesis in dog measured as emetic episodes, twice the dose of 6 mg/kg in 2 dogs; format: functional, Canis lupus familiaris; procedure, shortened: as §1
[17] = tested on: Mustela putorius furo; experiment: In vivo antagonism of cisplatin-induced emesis in ferret measured as percentage protection for twice the dose of 31 mg/kg and in 3 ferrets; format: functional; conditions: dose 1 mg/kg; in the assay text read “1 mg/kg” for “31 mg/kg”; procedure, shortened: as §2
[18] = tested on: Canis familiaris; experiment: In vivo antagonism of cisplatin-induced emesis in dog measured as percentage protection for twice the dose of 3 mg/kg in 2 dogs; format: functional, Canis lupus familiaris; procedure, shortened: as §1
[19] = target: D(2) dopamine receptor (Canis lupus familiaris) (UniProt Q9GJU1); experiment: In vivo antagonism activity against dopamine D2 receptor was measured as emesis in dog when administered subcutaneously; format: functional, organism-based
[20] = target: D(2) dopamine receptor (Rattus norvegicus) (UniProt P61169); experiment: In vivo antagonism activity against D2 receptor was measured as stereotypy in rat when administered subcutaneously; format: functional, organism-based
Procedure, shortened: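 Male Long Evans rats (275 g) were dosed sc in dilute aqueous HCl (pH 4.5-5.5) 30 min before apomorphine (1 mg/kg sc).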

[21] = target: D(2) dopamine receptor (Rattus norvegicus) (UniProt P61169); experiment: In vivo antagonistic activity against dopamine D2 receptor was measured as catalepsy in rat when administered subcutaneously; format: functional, organism-based
Procedure, shortened: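 Male Long Evans rats (275 g) received graded sc doses in dilute aqueous HCl (pH 4.5-5.5). They were observed 180 min for catalepsy, scored when the animal stayed stationary ≥15 s on a four-cork template.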

[22] = tested on: Canis familiaris; experiment: In vivo antagonism of cisplatin-induced emesis in dog measured as percentage protection for twice the dose of 1 mg/kg in 2 dogs; format: functional, Canis lupus familiaris; procedure, shortened: as §1
[23] = tested on: Mustela putorius furo; experiment: In vivo protection against cisplatin-induced emesis in ferret measured as percentage protection for twice the dose of 0.1 mg/kg and in 3 ferrets; format: functional
Procedure, shortened: (§3)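 Nonfasted castrated male Fitch ferrets (1–1.5 kg) carried jugular vein catheters implanted at least 48 h earlier under general anesthesia. Test compound or saline was given iv twice, 5 min before and 90 min after cisplatin (12 mg/kg iv; 12 mg/mL in warm saline). Emesis was watched for 4 h, with events within 1 min counted as one episode. % protection is relative to a pooled historical-plus-concurrent control, with t test versus saline.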

[24] = tested on: Mustela putorius furo; experiment: In vivo protection against cisplatin-induced emesis in ferret measured as p emetic episodes for twice the dose of 0.9 mg/kg and in 6 ferrets; format: functional; procedure, shortened: as §3
[25] = tested on: Canis familiaris; experiment: In vivo protection against cisplatin-induced emesis in dog measured as percentage protection twice the dose of 0.1 mg/kg and in 3 dogs
[26] = tested on: Mustela putorius furo; experiment: In vivo protection against cisplatin-induced emesis in ferret measured as emetic episodes for twice the dose of 0.1 mg/kg and in 3 ferrets; format: functional; procedure, shortened: as §3
[27] = tested on: Mustela putorius furo; experiment: In vivo protection against cisplatin-induced emesis in ferret measured as emetic episodes for twice the dose of 2.7 mg/kg and in 3 ferrets; format: functional; procedure, shortened: as §3
[28] = tested on: Mustela putorius furo; experiment: Cisplatin-induced emesis in ferret measured as stereotypy […] when administered iv […] twice daily; format: functional
[29] = tested on: Mustela putorius furo; experiment: In vivo protection against cisplatin-induced emesis in ferret measured as emetic episodes for twice the dose of 0.3 mg/kg and in 6 ferrets; format: functional; procedure, shortened: as §3
[30] = tested on: Canis familiaris; experiment: In vivo protection against cisplatin-induced emesis in dog measured as percentage protection for twice the dose of 0.1 mg/kg and in 3 […]; format: functional, Canis lupus familiaris
[31] = tested on: Mustela putorius furo; experiment: In vivo antagonism of cisplatin-induced emesis in ferret measured as emetic episodes, twice the dose of 0.1 mg/kg and in 3 ferrets; format: functional; procedure, shortened: as §2
[32] = tested on: Mustela putorius furo; experiment: In vivo antagonism of cisplatin-induced emesis in ferret measured as percentage protection for twice the dose of 3 mg/kg
[33] = tested on: Mustela putorius furo; experiment: In vivo protection against cisplatin-induced emesis in ferret measured as percentage protection for twice the dose of 2.7 mg/kg and in 0.1 ferrets; format: functional; conditions: in the assay text read “in 3 ferrets” for “in 0.1 ferrets”; procedure, shortened: as §3
[34] = tested on: Canis familiaris; experiment: In vivo protection against cisplatin-induced emesis in dog measured as emetic episodes for twice the dose of 0.9 mg/kg and in 3 […]; format: functional, Canis lupus familiaris
[35] = tested on: Mustela putorius furo; experiment: In vivo protection against cisplatin-induced emesis in ferret measured as percentage protection for twice the dose of 0.9 mg/kg and in 6 ferrets; format: functional; procedure, shortened: as §3
[36] = tested on: Canis familiaris; experiment: cisplatin-induced emesis in dog was measured for when administered twice daily; conditions: Canis lupus familiaris
[37] = tested on: Mustela putorius furo; experiment: In vivo antagonism of cisplatin-induced emesis in ferret measured as percentage protection for twice the dose of 3 mg/kg and […]; format: functional; procedure, shortened: as §2
[38] = tested on: Mustela putorius furo; experiment: In vivo protection against cisplatin-induced emesis in ferret measured as percentage protection for twice the dose of 0.3 mg/kg and in 6 ferrets; format: functional; procedure, shortened: as §3
[39] = tested on: Canis familiaris; experiment: In vivo protection against cisplatin-induced emesis in dog measured as emetic episodes for twice the dose of 0.3 mg/kg and in 5 […]; format: functional, Canis lupus familiaris
[40] = tested on: Canis familiaris; experiment: In vivo protection against cisplatin-induced emesis in dog measured as emetic episodes for twice the dose of 0.1 mg/kg and in 3 […]; format: functional, Canis lupus familiaris
[41] = tested on: Mustela putorius furo; experiment: In vitro antagonism of cisplatin-induced emesis in ferret measured as percentage protection for twice the dose of 1 mg/kg and in 3 ferrets; format: functional; conditions: in the assay text read “In vivo” for “In vitro”; procedure, shortened: as §2

Chain of D(2) dopamine receptor (Canis lupus familiaris) (Q9GJU1 whole entry): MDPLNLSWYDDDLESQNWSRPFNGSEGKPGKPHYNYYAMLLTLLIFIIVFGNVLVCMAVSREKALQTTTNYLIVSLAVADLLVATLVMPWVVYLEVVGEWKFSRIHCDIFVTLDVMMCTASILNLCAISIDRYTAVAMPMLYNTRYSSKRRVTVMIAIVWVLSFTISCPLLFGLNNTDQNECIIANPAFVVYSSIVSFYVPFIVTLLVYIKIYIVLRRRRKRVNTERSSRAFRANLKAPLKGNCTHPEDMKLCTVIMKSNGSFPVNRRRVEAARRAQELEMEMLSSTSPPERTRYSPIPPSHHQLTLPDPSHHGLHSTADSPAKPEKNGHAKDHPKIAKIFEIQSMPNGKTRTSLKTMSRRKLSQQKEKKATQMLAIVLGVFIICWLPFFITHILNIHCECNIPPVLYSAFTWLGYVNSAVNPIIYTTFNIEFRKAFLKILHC
Chain of D(2) dopamine receptor (P61169 whole entry): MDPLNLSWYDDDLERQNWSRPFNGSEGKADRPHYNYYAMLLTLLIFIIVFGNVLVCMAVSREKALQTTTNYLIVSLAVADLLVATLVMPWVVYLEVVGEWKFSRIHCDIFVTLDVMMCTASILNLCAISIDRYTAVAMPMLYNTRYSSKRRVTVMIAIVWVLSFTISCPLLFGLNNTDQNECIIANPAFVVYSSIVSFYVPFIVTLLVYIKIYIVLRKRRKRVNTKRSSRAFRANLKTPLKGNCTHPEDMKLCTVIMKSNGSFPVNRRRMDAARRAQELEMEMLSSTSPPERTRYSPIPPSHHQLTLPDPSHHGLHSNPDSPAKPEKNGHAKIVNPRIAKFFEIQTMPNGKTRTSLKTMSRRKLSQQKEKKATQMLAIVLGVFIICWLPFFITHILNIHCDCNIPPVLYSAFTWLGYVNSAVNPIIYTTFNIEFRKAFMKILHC
Chain of D(2) dopamine receptor (Rattus norvegicus) (P61169 whole entry): as above

## CCN(CC)CCNC(=O)c1cc(Cl)c(N)cc1OC(C)C(C)O (stereo in doubt; 8g)
[1]; 0.3 mg/kg
  Emetic episodes: 0
[2]
  Protection: 82%
[3]
  Emetic episodes: 4
[4]; 3 mg/kg
  Emetic episodes: 1
[5]
  IC50: > 1000 nM
[6]
  Protection: 100%
[7]; 0.3 mg/kg
  Emetic episodes: 0.7
[8]
  Protection: 62%
[9]; 3 mg/kg
  Protection: 86%
[10]; 0.3 mg/kg
  Protection: 100%
[11]
  Protection: 49%
[12]
  Emetic episodes: 0
[13]; 1 mg/kg
  Emetic episodes: 1.3

## C#CCOc1cc(N)c(Cl)cc1C(=O)NCCN(CC)CC
[14]
  Emetic episodes: 3.5
[4]
  Emetic episodes: 3.3
[5]
  IC50: > 1000 nM
[15]
  Protection: 73%
[16]
  Emetic episodes: 2
[17]
  Protection: 40%
[9]
  Protection: 50%
[18]
  Protection: 72%
[19]
  ED50: > 1 mg/kg
[20]
  ED50: > 40 mg/kg
[21]
  ED50: > 40 mg/kg
[13]
  Emetic episodes: 4.3

## CCN(CC)CCNC(=O)c1cc(Cl)c(N)cc1OC(C)C(C)=O (stereo not drawn) [BATANOPRIDE]
[1]
  Emetic episodes: 1.5
[22]
  Protection: 96%
[3]
  Emetic episodes: 0.5
[4]
  Emetic episodes: 0.3
[23]
  Protection: 53%
[24]
  Emetic episodes: 0.5
[25]
  Protection: 58%
[5]
  IC50: > 1000 nM
[26]
  Emetic episodes: 3.3
[7]
  Emetic episodes: 1
[8]
  Protection: 60%
[27]
  Emetic episodes: 0.3
[28]
  ED50: 0.14 mg/kg
[29]
  Emetic episodes: 2.5
[30]
  Protection: 86% and 100%
[31]
  Emetic episodes: 3.3
[10]
  Protection: 87%
[32]
  Protection: 90%
[33]
  Protection: 96%
[34]
  Emetic episodes: 0
[35]
  Protection: 93%
[36]
  ED50: 0.05 mg/kg
[37]
  Protection: 96% and 54%
[38]
  Protection: 64%
[39]
  Emetic episodes: 1.6
[19]
  ED50: > 3 mg/kg
[40]
  Emetic episodes: 5
[20]
  ED50: > 40 mg/kg
[21]
  ED50: > 40 mg/kg
[12]
  Emetic episodes: 0.5

## CCN(CC)CCNC(=O)c1cc(Cl)c(N)cc1OC(C)(C)C(C)=O
[1]
  Emetic episodes: 2.7
[41]
  Protection: 62%
[5]
  IC50: > 1000 nM
[10]
  Protection: 77%
[19]
  ED50: > 3 mg/kg
[20]
  ED50: > 40 mg/kg
[21]
  ED50: > 40 mg/kg
[13]
  Emetic episodes: 2.7
